{"data": "Published values pooled from the literature", "target": "Serine/threonine-protein kinase D2 (PRKD2, Homo sapiens, UniProt Q9BZL6)", "Residues used in one study (Q9BZL6 1-878)": "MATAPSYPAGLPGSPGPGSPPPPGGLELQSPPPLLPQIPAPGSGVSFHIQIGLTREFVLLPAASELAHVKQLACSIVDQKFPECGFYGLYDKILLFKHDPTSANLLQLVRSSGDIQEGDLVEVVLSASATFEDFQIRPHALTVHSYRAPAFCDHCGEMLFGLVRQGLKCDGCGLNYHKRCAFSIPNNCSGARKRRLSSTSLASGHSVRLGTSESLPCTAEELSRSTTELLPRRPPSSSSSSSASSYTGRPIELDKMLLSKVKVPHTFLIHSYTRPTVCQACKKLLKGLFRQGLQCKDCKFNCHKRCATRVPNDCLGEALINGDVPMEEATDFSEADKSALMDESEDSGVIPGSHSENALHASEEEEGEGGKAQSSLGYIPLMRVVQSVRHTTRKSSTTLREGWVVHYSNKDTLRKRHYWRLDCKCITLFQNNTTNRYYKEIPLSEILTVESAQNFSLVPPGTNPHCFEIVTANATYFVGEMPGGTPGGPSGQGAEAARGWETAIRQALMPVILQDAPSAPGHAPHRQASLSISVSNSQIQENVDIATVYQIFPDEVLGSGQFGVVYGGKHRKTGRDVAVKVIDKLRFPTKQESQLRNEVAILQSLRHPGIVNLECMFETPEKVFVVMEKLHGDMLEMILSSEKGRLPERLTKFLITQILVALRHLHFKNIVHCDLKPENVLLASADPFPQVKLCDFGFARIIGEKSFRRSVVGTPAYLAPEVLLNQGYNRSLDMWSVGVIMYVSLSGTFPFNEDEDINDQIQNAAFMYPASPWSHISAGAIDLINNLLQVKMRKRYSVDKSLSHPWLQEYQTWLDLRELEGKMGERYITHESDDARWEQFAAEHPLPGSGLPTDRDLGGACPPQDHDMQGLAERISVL", "note": "Protocols differ between the studies behind these lines."}
{"SMILES": "CC1=C(C#N)[C@@H](c2ccc3[nH]nc(C)c3c2)C(C#N)=C(c2ccc(Cl)cc2)N1", "effect on": "cell-free assay", "method": "competition with immobilised ligand", "tested at": "1 µM", "remaining binding": "100%"}
{"SMILES": "COc1cnc(Nc2cccc(S(N)(=O)=O)c2)nc1N1CCN(c2ccccc2)C(=O)C1", "effect on": "binding", "method": "competition with immobilised ligand", "tested at": "1 µM", "remaining binding": "100%"}
{"SMILES": "COc1ccnn2ncc(-c3ccnc(N(C)C)n3)c12", "effect on": "binding", "tested at": "1 µM", "remaining binding": "92%"}
{"SMILES": "CNCc1ccccc1-c1csc([C@H](C)Nc2nc(C)nc3cc(OC)c(OC)cc23)c1", "effect on": "cell-free assay", "method": "competition with immobilised ligand", "tested at": "1 µM", "remaining binding": "99%"}
{"SMILES": "O=C(c1ccc(Nc2ncc(Cl)c(-c3ccc(Cl)s3)n2)cc1)N1CCC(N2CCCC2)CC1", "effect on": "binding", "method": "competition with immobilised ligand", "tested at": "1 µM", "remaining binding": "8.7%"}
{"SMILES": "CS(=O)(=O)N1CCCC(NC(=O)[C@H](CCC2CCCCC2)NC(=O)c2ccc(CNC(=O)c3cnc4ccccn34)cc2)C1 (stereo partly shown)", "effect on": "cell-free assay", "method": "competition with immobilised ligand", "tested at": "0.1 µM", "remaining binding": "100%"}
{"SMILES": "Cc1cnc(Nc2ccc(C(=O)N3CCC(N4CCCC4)CC3)cc2)nc1-c1cc2ccccc2s1", "effect on": "binding", "method": "competition with immobilised ligand", "tested at": "1 µM", "remaining binding": "47%"}
{"SMILES": "Nc1ncc2c(n1)-c1c([nH]c3ccc(C#CC4CC4)cc13)CCCC2", "effect on": "binding", "method": "competition with immobilised ligand", "tested at": "1 µM", "remaining binding": "87%"}
{"SMILES": "N[C@@H]1CCN(c2nccc(-c3cnn4ncccc34)n2)C1", "effect on": "binding", "tested at": "1 µM", "remaining binding": "94%"}
{"SMILES": "FC(F)(F)Oc1cccc(-c2cnc3ccc(-c4ccncc4)nn23)c1", "effect on": "cell-free assay", "method": "competition with immobilised ligand", "tested at": "5 µM", "remaining binding": "99%"}
{"SMILES": "Cc1nc(N2CC[C@@H](O)C2)ncc1-c1cc(C(F)(F)F)cc2[nH]ncc12", "effect on": "binding", "method": "competition with immobilised ligand", "tested at": "1 µM", "remaining binding": "79%"}
{"SMILES": "CN(c1nccc(-c2cnn3ncccc23)n1)C1CC1", "effect on": "binding", "tested at": "1 µM", "remaining binding": "99%"}
{"SMILES": "CCN1CCN(Cc2ccc(C(=O)Nc3ccc(C)c(Oc4ccc5c(c4)CC(=O)N5)c3)cc2C(F)(F)F)CC1", "effect on": "binding", "method": "competition with immobilised ligand", "tested at": "1 µM", "remaining binding": "95%"}
{"SMILES": "C=CC(=O)N1CCC(C(=O)NCC(=O)N2CCN(c3nc(-c4cnc(N)nc4C(F)F)nc(N4CCOCC4)n3)CC2)CC1", "effect on": "binding", "method": "competition with immobilised ligand", "tested at": "1 µM", "remaining binding": "100%"}
{"SMILES": "CN(C)c1ncc(F)c(-c2cnn3ncccc23)n1", "effect on": "binding", "tested at": "1 µM", "remaining binding": "87%"}
{"SMILES": "O=C(c1ccc(Nc2ncc(Cl)c(-c3cc4ccccc4s3)n2)cc1)N1CCC(N2CCCC2)CC1", "effect on": "binding", "method": "competition with immobilised ligand", "tested at": "1 µM", "remaining binding": "21%"}
{"SMILES": "Cn1cc(Cl)c2c(Oc3c(F)cc(Nc4cc(Cl)nc(N)n4)cc3F)ccnc21", "effect on": "cell-free assay", "method": "competition with immobilised ligand", "tested at": "0.1 µM", "remaining binding": "91%"}
{"SMILES": "CN(CCCC(F)(F)F)c1nccc(-c2cnn3ncccc23)n1", "effect on": "binding", "tested at": "1 µM", "remaining binding": "99%"}
{"SMILES": "CCCCN(CCCC)C(=O)CN1C[C@@H](c2cc(OC)c3c(c2)OCO3)[C@H](C(=O)O)[C@H]1CC(C)(C)CCC", "effect on": "cell-free assay", "method": "competition with immobilised ligand", "tested at": "1 µM", "remaining binding": "90.6%"}
{"SMILES": "COc1ncc2cc3ccccc3nc2c1C#N", "effect on": "cell-free assay", "method": "competition with immobilised ligand", "tested at": "5 µM", "remaining binding": "93%"}
{"SMILES": "C[C@@H]1CCN(c2nccc(-c3cnn4ncccc34)n2)C1", "effect on": "binding", "tested at": "1 µM", "remaining binding": "83%"}
{"SMILES": "O=C(Nc1c[nH]nc1C(=O)NC1CCNCC1)c1cc(F)cc(F)c1", "effect on": "binding", "method": "competition with immobilised ligand", "tested at": "1 µM", "remaining binding": "100%"}
